Test results: PubChem BioAssay AID504667 (Broad Institute, 2011)
Several values for one entry are separate records, joined by “and”; a condition that tells them apart may be missing. Equal values may be shown once. Inconclusive results are not listed. Activity calls are given as the source filed them.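 Rule for the calls: active = signal drops with a fitted half-maximal dose within ten times the top tested dose, in every replicate test; inconclusive = replicate tests disagree, or flat partial drop, or poor fit; inactive = the rest, including effects in the wrong direction.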

Tested on: not listed separately
Assay: HMLE_shECad viability reduction – cell-based, CellTiter-Glo luminescence, dry powder, set 6, dose response (AID 504667)
Settings: HMLE_shECad viability, CellTiter-Glo luminescence, 72 h; at 19.5 µM (top of the series)
Procedure, shortened: (§1)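 Measured by: CellTiter-Glo ATP luminescence, reagent diluted 1:3 in PBS, 12 min / System: HMLE_shECad cells, stable E-cadherin knockdown, EMT-induced, CSC-like / Schedule: ≥4 h cell attachment, ~72 h compound exposure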

Compound	activity change, negative = inhibition
Cc1csc(NC(=O)c2ccc(COc3cccc(S(C)(=O)=O)c3)o2)n1	-5.39% (inactive)
COCc1ccc(C(=O)Nc2nc(C)cs2)o1	-7.05% (inactive)
C/C(=C\C(=O)NC1=NCCS1)c1ccc(CC(C)C)cc1	-2.19% (inactive)
CC(C)NC(=O)c1ccc(COc2ccccc2)o1	-15.6% (inactive)
CCN(CC)C(=O)c1ccc(COc2ccccc2)o1	-1.82% (inactive)
CC(C)c1ccc(/C=C/C(=O)Nc2nc3ccccc3s2)cc1	-8.38% (inactive)
Cc1csc(NC(=O)c2ccc(COC(C)(C)C)o2)n1	-7.02% (inactive)
O=C(Nc1nncs1)c1ccc(COc2ccccc2)o1	-0.185% (inactive)
CNC(=O)c1csc(NC(=O)c2ccc(COc3ccccc3)o2)n1	-0.72% (inactive)

Same assay, conditions: HMLE_shECad viability, CellTiter-Glo luminescence, 72 h; at 30 µM (top of the series)

Compound	activity change, negative = inhibition
Cc1ccc2cc(C(=O)NC3=NCCS3)n(C)c2c1	-5.01% (inactive)
O=C(Nc1nc2cc(F)ccc2s1)c1ccc(COc2ccccc2)o1	-21.2% (inactive)
COc1ccc(OC)c2sc(NC(=O)c3ccc(COc4ccccc4)o3)nc12	-5.85% (inactive)
COc1ccc2nc(NC(=O)c3ccc(COc4ccccc4)o3)sc2c1	-14.7% (inactive)
Cc1csc(NC(=O)c2cocc2COc2ccccc2)n1	-3.35% (inactive)

Tested on: HMLE_shECad viability, CellTiter-Glo luminescence, 72 h
Assay: as above
Settings: not given
Procedure, shortened: as §1

Compound	AC50
COc1ccc(/C=C/C(=O)NC2=NCCS2)c(OC)c1	10.4 µM
N#Cc1csc(NC(=O)c2ccc(COc3ccccc3)o2)n1	13.7 µM
Cc1csc(NC(=O)c2ccc(COc3cccc(Cl)c3)o2)n1	0.5 µM
Cc1csc(NC(=O)c2ccc(COc3cc(Cl)ccc3Cl)o2)n1	0.024 µM
Cc1csc(NCc2ccc(COc3ccccc3)o2)n1	28.8 µM
CCOc1cccc(OCc2ccc(C(=O)Nc3nc(C)cs3)o2)c1	0.896 µM
CC(C)c1ccc(/C=C/C(=O)Nc2cncs2)cc1	6.44 µM
Cc1ccc(OCc2ccc(C(=O)Nc3nc(C)cs3)o2)cc1	2.04 µM
Cc1csc(NC(=O)c2ccc(COC3CCCCC3)o2)n1	13.6 µM
CC(C)c1ccc(/C=C/C(=O)N(C)C2=NCCS2)cc1	20.9 µM
Cc1cc(Br)ccc1OCC(=O)N/N=C/c1ccc[nH]1	3.22 µM
Cc1csc(NC(=O)c2ccc(COCc3ccccc3)o2)n1	4.92 µM
Cc1csc(NC(=O)c2ccc(COc3ccccc3S(C)(=O)=O)o2)n1	20.9 µM
CC(C)Cc1ccc(/C=C/C(=O)NC2=NCCS2)cc1	0.386 µM
COc1cccc(OCc2ccc(C(=O)Nc3nc(C)cs3)o2)c1	0.223 µM
Cc1csc(NC(=O)c2ccc(COc3ccccc3F)o2)n1	0.007 µM
Cc1csc(NC(=O)c2ccc(COC3CCCC3)o2)n1	28.3 µM
Cc1csc(NC(=O)c2ccc(CNc3ccccc3)o2)n1	0.38 µM
O=C(COc1c(Cl)cc(Cl)cc1Cl)N/N=C/c1ccc[nH]1	1.51 µM

Compound	AC50
Cc1csc(NC(=O)c2ccc(COc3cccc(OC(F)(F)F)c3)o2)n1	0.162 µM
Cc1csc(NC(=O)c2ccc(COc3cccc(F)c3)o2)n1	3.25 µM
Cc1csc(NC(=O)c2ccoc2COc2ccccc2)n1	16.6 µM
Cc1csc(NC(=O)c2ccc(CCc3ccccc3)o2)n1	0.794 µM
Cc1csc(NC(=O)c2ccc(CNc3ccccn3)o2)n1	7.55 µM
Cc1csc(NC(=O)c2ccc(COc3cccc(Oc4ccccc4)c3)o2)n1	0.388 µM
Cc1csc(NC(=O)c2coc(COc3ccccc3)c2)n1	1.27 µM
O=C(COc1ccc(Cl)cc1Cl)N/N=C/c1ccc[nH]1	3.8 µM
Cc1cccc(OCc2ccc(C(=O)Nc3nc(C)cs3)o2)c1	0.123 µM and 0.596 µM
COc1ccc(OCc2ccc(C(=O)Nc3nc(C)cs3)o2)c(F)c1	3.35 µM
CCc1ccc(/C=C/C(=O)NC2=NCCS2)cc1	2.33 µM
N#Cc1ccc(/C=C/C(=O)NC2=NCCS2)cc1	24.6 µM
Cc1csc(NC(=O)c2ccc(COc3ccccn3)o2)n1	9.4 µM
Cc1csc(NC(=O)c2ccc(COc3ccccc3)o2)n1	1.05 µM
CC(C)c1ccc(/C=C/C(=O)NC2=NCCS2)cc1	3.23 µM
COc1ccc(Cl)c(OCc2ccc(C(=O)Nc3nc(C)cs3)o2)c1	0.08 µM
Cc1cc(C)c(OCC(=O)N/N=C/c2ccc[nH]2)c(C)c1	4.45 µM
O=C(Nc1nc(C(F)(F)F)cs1)c1ccc(COc2ccccc2)o1	13.8 µM
